# Measurements as given in article PMC9262120 (Chembiochem : a European journal of chemical biology, 2022).
# Legend:
# [1] = tested on: TMGMV; assay: Cross-reactivity ELISA, TMGMV; assay type: binding, tobacco mild green mosaic virus; conditions: conclusion
# In short: (§1)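 Wells coated with 10 µg virus or VLP in 0.1 M bicarbonate, pH 8.6, overnight at 4 °C, then blocked with 5% BSA for 1 h at RT. 10^9 pfu phage in 5% BSA were added for 1 h, followed by 0.5% TBST washes. Detection used HRP anti-M13 (1:500, 1 h) and TMB for 10 min in the dark, read at 370 nm. Controls were empty M13KE phage and BSA-coated wells.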
# [2] = tested on: CPMV; assay: Cross-reactivity ELISA, CPMV; assay type: binding, cowpea mosaic virus; conditions: conclusion
# In short: as §1
# [3] = tested on: TMV; assay: ELISA with biotinylated peptide on streptavidin plates; assay type: binding, Tobacco mosaic virus; conditions: CPMV-specific vs TMV-specific biotinylated peptide, Figure S3
# In short: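 0.1 µg biotinylated peptide was bound to streptavidin-coated plates for 1 h at RT; control wells received 5% BSA without peptide. Plates were blocked with 5% BSA, then 10 µg TMV was added for 1 h. Detection used rabbit anti-TMV polyclonal (1:1000, 1 h), then HRP goat anti-rabbit (1:10,000, 1 h), then TMB for 5–10 min. Reactions were stopped with 2 M H₂SO₄ and read at 450 nm.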
# [4] = tested on: BSA; assay: Off-target binding to blocking agent BSA; set-up: species or system bovine
# [5] = tested on: TMV; assay: TMV–TBPT25-FITC ELISA; assay type: binding, Tobacco mosaic virus; conditions: varying TMV coated on plates; Figure S5
# [6] = molecular target: T1, tobacco mild green mosaic virus particles (tobacco mild green mosaic virus, UniProt P03579 1-159); assay: ELISA
# T1 sequence: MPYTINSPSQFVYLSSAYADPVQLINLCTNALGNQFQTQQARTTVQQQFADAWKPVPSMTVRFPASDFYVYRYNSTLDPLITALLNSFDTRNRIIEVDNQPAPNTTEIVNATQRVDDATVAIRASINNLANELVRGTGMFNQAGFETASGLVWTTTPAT
molecule,measurement,setting,value
H-GHRCRGGVCYKK-OH (cysteine pairing not given here) [TBPT25],off-target binding to TMGMV,[1],Some off-target binding
same,off-target binding to CPMV,[2],Some off-target binding
same,"TMV binding, random peptide comparison",[3],TMV binding to the TMV-specific TBPT25 was confirmed
same,off-target binding to BSA,[4],Some off-target binding
H2N-GHRCRGGVCYKKKGGGSK/FITC/-CO2H [TBPT25-FITC],concentration dependence of binding,[5],"the more TMV coated onto the plates, the higher signal"
GHRCRGGVCYKK (designed binder) [monoclonal phage T25 (M13 phage displaying [residues removed])],fold less binding than to TMV,[6],1.2 fold
